Experiment [1] relates to VGLUT. Nature of the experiment: Vesicular glutamate uptake into synaptic vesicles. It counts as biochemical, rat.
Experiment [2] addresses VGLUT. Nature of the experiment: Kinetics of vesicular glutamate uptake with Brilliant Yellow. It counts as biochemical, rat. The note with it: competitive with glutamate; 0, 40, 60 and 80 nM Brilliant Yellow; n=3.
The subject of experiment [3] is plasma membrane glutamate transporter. Kind of experiment: Na+-dependent synaptosomal glutamate uptake. It counts as biochemical, rat. The note with it: for Glutamate uptake / %Control: 50 μM test agent; for Glutamate uptake: Na+-dependent [3H]glutamate uptake into synaptosomes; for %Control: synaptosomal glutamate uptake. The procedure, abridged:
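Rat cerebrum synaptosomes (100 μg protein) were incubated 10 min at 37 °C in Krebs solution with 1 μM [3H]glutamate (5 Ci/mmol), ± 50 μM test agent. Na+-dependent uptake was NaCl minus choline chloride values, in dpm and % of control.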

Experiment [4] concerns the target T1, vesicular GABA transporter (Bos taurus, UniProt G3N354).
T1 sequence (G3N354 1-526): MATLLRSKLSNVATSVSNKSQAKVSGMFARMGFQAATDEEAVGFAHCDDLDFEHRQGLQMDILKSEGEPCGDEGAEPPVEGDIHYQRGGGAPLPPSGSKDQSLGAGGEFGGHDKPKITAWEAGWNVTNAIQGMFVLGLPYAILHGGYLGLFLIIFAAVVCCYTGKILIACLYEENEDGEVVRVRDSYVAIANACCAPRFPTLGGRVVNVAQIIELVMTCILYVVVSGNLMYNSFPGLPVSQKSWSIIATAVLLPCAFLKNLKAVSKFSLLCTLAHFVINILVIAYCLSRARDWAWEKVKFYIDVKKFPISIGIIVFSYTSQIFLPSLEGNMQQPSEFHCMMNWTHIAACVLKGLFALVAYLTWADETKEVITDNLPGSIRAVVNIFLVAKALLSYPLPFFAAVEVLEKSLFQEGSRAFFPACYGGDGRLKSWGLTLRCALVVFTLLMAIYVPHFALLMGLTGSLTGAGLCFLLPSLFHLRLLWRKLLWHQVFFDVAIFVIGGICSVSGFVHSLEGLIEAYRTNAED
Kind of experiment: Vesicular GABA uptake into synaptic vesicles. It counts as biochemical, bovine. To be noted: concentrations up to 50 μM. The procedure, abridged: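 Crude calf cerebral cortex synaptic vesicles in 20 mM K-Hepes pH 7.4, 4 mM MgSO4, 4 mM KCl, 0.25 M sucrose. Pre-incubated 10 min at 30 °C with varied test compound concentrations. Then 2 mM ATP plus 50 μM [3H]GABA for 10 min. Filtered and washed with 0.15 M KCl.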

Experiment [5] relates to VGLUT. To be noted: ref [25], cited from earlier work.
Where [6] appears, read: Table 3, Brilliant Yellow analogs, vesicular glutamate uptake.
[7] abbreviates: Table 1, rat brain synaptic vesicles, 50 μM [3H]glutamate ± ATP, 10-min incubation.

Several values for one entry are separate records, joined by “and”; a condition that tells them apart may be missing. Equal entries are not always repeated. Where two headings read alike, the source gives them in different places.

For the compound `O=S(=O)(O)c1cc(NS(=O)(=O)c2ccccc2)ccc1C=Cc1ccc(NS(=O)(=O)c2ccccc2)cc1S(=O)(=O)O` [4,4’-diphenylsulfonamidostilbene-2,2’-disulfonate], in experiment [1] (setting [6]), the IC50 (commonly the concentration at which inhibition is half-maximal) is more than 50000 nM.
Nitrazine Yellow returned an IC50 in experiment [1] (setting [7]) of 4400 nM.
With `O=C(Nc1ccc(C=Cc2ccc(NC(=O)c3ccccc3)cc2S(=O)(=O)O)c(S(=O)(=O)O)c1)c1ccccc1` [4,4’-dibenzamidostilbene-2,2’-disulfonate], it took 2000 nM to reach half-maximal inhibition in experiment [1] (setting [6]) (IC50).
Consider `O=S(=O)([O-])c1cc(N=Nc2ccc(O)cc2)ccc1/C=C/c1ccc(N=Nc2ccc(O)cc2)cc1S(=O)(=O)[O-].[Na+].[Na+]` [Brilliant Yellow], for which the Ki – broadly, a measure of affinity in units of concentration, obtained from inhibition or displacement – in experiment [2] is 12 nM and 12.5 nM. The same compound had an IC50 in experiment [1] (setting [7]) of 44 ± 7 nM. In experiment [1] (setting [6]), this compound returned an IC50 of 44 ± 6 nM. In addition, the “Inhibition of vesicular glutamate uptake” value in experiment [1] (at 0.3 μM) is on record as 80%. Moreover, in experiment [3], the Glutamate uptake is 279,032 dpm and the “%Control” value is given as 112%. Besides, the “Effect on synaptosomal glutamate uptake” value in experiment [3] (concentrations up to 50 μM) is “affected neither”. Moreover, the “Effect on vesicular GABA uptake” value in experiment [4] is “affected neither”.
Take `O=C([O-])C1=NN(c2ccc(S(=O)(=O)[O-])cc2)C(=O)C1N=Nc1ccc(S(=O)(=O)[O-])cc1.[Na+].[Na+].[Na+]` (centres unmarked) [Tartrazine]: the “Inhibitory activity on vesicular glutamate uptake” value in experiment [1] is “rather inactive”. This compound came in with an IC50 in experiment [1] (setting [7]) of more than 50000 nM.
`CCOc1ccc(N=Nc2ccc(/C=C/c3ccc(N=Nc4ccc(OCC)cc4)cc3S(=O)(=O)O)c(S(=O)(=O)O)c2)cc1` [Chrysophenine] registered an IC50 in experiment [1] (setting [6]) of 266 ± 70 nM.
For the compound `Cc1cc(-c2ccc(/N=N/c3c(S(=O)(=O)O)cc4cc(S(=O)(=O)O)cc(N)c4c3O)c(C)c2)ccc1/N=N/c1c(S(=O)(=O)O)cc2cc(S(=O)(=O)O)cc(N)c2c1O` [Trypan Blue], in experiment [5] ([26]), the IC50 was 49 nM. Also, the Ki in experiment [5] was approximately 50 nM.
Take `O=[N+]([O-])c1ccc(C=Cc2ccc([N+](=O)[O-])cc2S(=O)(=O)O)c(S(=O)(=O)O)c1` [4,4’-Dinitrostilbene-2,2’-disulfonate, 4,4’-dinitrostilbene-2,2’-disulfonate]: half-maximal inhibition in experiment [1] (setting [6]) (IC50) required 1690 ± 110 nM.
For `Nc1ccc(C=Cc2ccc(N)cc2S(=O)(=O)O)c(S(=O)(=O)O)c1` [4,4-Diaminostilbene-2,2’-disulfonate, 4,4’-diaminostilbene-2,2’-disulfonate], the IC50 in experiment [1] (setting [6]) was more than 50000 nM.
As for `O=S(=O)(O)c1ccc2c(N=Nc3cccc4ccccc34)c(O)c(S(=O)(=O)O)cc2c1` [Bordeau R], in experiment [1] (setting [7]), the IC50 is 6500 nM.
In turn, `CC(=O)Nc1ccc(C=Cc2ccc(NC(C)=O)cc2S(=O)(=O)O)c(S(=O)(=O)O)c1` [4,4-Diacetamidostilbene-2,2’-disulfonate, 4,4’-diacetamidostilbene-2,2’-disulfonate] showed an IC50 in experiment [1] (setting [6]) of more than 50000 nM.
Turning to `COc1cc(N=Nc2c(C)cc(C)cc2S(=O)(=O)[O-])c(C)cc1N=Nc1c(S(=O)(=O)[O-])cc2cc(Nc3ccccc3)ccc2c1O.[Na+].[Na+]` [Direct Violet 51], the IC50 in experiment [1] (setting [7]) was 148 ± 31 nM. Besides, in experiment [3], the Glutamate uptake is reported as 258,020 dpm and the “%Control” value was determined as 104%.
For the compound Sulforhodamine, the “Inhibitory activity on vesicular glutamate uptake” value in experiment [1] is “rather inactive”. The IC50 in experiment [1] (setting [7]) was more than 50000 nM.
Consider `O=S(=O)(O)c1cc(S(=O)(=O)O)c2c(N=Nc3ccc(N=Nc4ccccc4)cc3)c(O)ccc2c1` [Brilliant Crocein MOO], for which, in experiment [1] (setting [7]), the IC50 worked out at 7700 nM.
